From ChEMBL document CHEMBL1149831, “Synthesis of 2-aryl-4-(benzimidazol-2-yl)-1,2-dihydro[1,2,4]triazino-[4,5-a]benzimidazol-1-one derivatives with preferential cytotoxicity against carcinoma cell lines” (Eur J Med Chem, 2008)

What was measured:
Assay type in all cases: functional, cell-based
CCRF-CEM [1] = test: Cytotoxicity against human CEM cells after 72 hrs by MTT assay
Summary of the method: (§1)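 Cells grown in DMEM/RPMI 1640 with 5 g/L glucose, 2 mM glutamine, penicillin/streptomycin, 10% fetal calf serum and NaHCO3. Seeded in 96-well plates and left 24 h at 37 °C, 5% CO2 before compound addition. Exposure then ran 72 h, each concentration in duplicate. MTT added for 1-4 h and formazan dissolved overnight in 10% aq. SDS (pH 5.5). OD read at 540 nm, with IC50 taken from dose-response curves.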

CCRF-CEM [2] = test: Cytotoxicity against human CEM-DNR bulk cells after 72 hrs by MTT assay; summary of the method: as §1
K562 [3] = test: Cytotoxicity against human K562 cells after 72 hrs by MTT assay; details: K562, 72 h; summary of the method: as §1
K562 [4] = test: Cytotoxicity against human K562-Tax cells after 72 hrs by MTT assay; details: K562, 72 h; summary of the method: as §1
A549 = test: Cytotoxicity against human A549 cells after 72 hrs by MTT assay; details: A549, 72 h; summary of the method: as §1
MCF7 = test: Cytotoxicity against human MCF7 cells after 72 hrs by MTT assay; details: MCF7, 72 h; summary of the method: as §1
PC-3 = test: Cytotoxicity against human PC3 cells after 72 hrs by MTT assay; details: PC-3, 72 h; summary of the method: as §1
HT-29 = test: Cytotoxicity against human HT29 cells after 72 hrs by MTT assay; details: HT-29, 72 h; summary of the method: as §1
HCT-116 [5] = test: Cytotoxicity against human HCT116 cells expressing wild type p53 after 72 hrs by MTT assay; details: HCT-116, 72 h; summary of the method: as §1
HCT-116 [6] = test: Cytotoxicity against human HCT116 cells expressing mutant p53 after 72 hrs by MTT assay; details: HCT-116, 72 h; summary of the method: as §1
U-118-MG = test: Cytotoxicity against human U118Mg cells after 72 hrs by MTT assay; summary of the method: as §1

`Clc1ccc(NN=C(c2nc3ccccc3[nH]2)c2nc3ccccc3[nH]2)cc1` showed an IC50 (CCRF-CEM [1]) of 42.5 µM, an IC50 (CCRF-CEM [2]) of 112 µM and an IC50 (K562 [3]) of 200 µM. For the same molecule, the IC50 (K562 [4]) was 159 µM, the IC50 (A549) was 2.8 µM and the IC50 (MCF7) was 140 µM. It also gave an IC50 (PC-3) of 250 µM, an IC50 (HT-29) of 114 µM and an IC50 (HCT-116 [5]) of 201 µM. The IC50 (HCT-116 [6]) was 16.8 µM and the IC50 (U-118-MG) was 250 µM.
For `c1ccc(NN=C(c2nc3ccccc3[nH]2)c2nc3ccccc3[nH]2)cc1`, the IC50 (CCRF-CEM [1]) was 13 µM, the IC50 (CCRF-CEM [2]) was 27.9 µM and the IC50 (K562 [3]) was 114 µM. It also gave an IC50 (K562 [4]) of 144 µM, an IC50 (A549) of 3.8 µM and an IC50 (MCF7) of 83.2 µM. For the same molecule, the IC50 (PC-3) was 248 µM, the IC50 (HT-29) was 81.9 µM and the IC50 (HCT-116 [5]) was 162 µM. It also gave an IC50 (HCT-116 [6]) of 17.6 µM and an IC50 (U-118-MG) of 160 µM.
`O=c1n(-c2ccccc2)nc(-c2nc3ccccc3[nH]2)c2nc3ccccc3n12` was tested, and the IC50 (CCRF-CEM [1]) was 12.2 µM, the IC50 (CCRF-CEM [2]) was 45.6 µM and the IC50 (K562 [3]) was 23.5 µM. It also gave an IC50 (K562 [4]) of 42.7 µM, an IC50 (A549) of 11.5 µM and an IC50 (MCF7) of 74.8 µM. It also gave an IC50 (PC-3) of 13.6 µM, an IC50 (HT-29) of 8 µM and an IC50 (HCT-116 [5]) of 38.1 µM. The IC50 (HCT-116 [6]) was 8.6 µM and the IC50 (U-118-MG) was 12 µM.
For `COc1ccc(NN=C(c2nc3ccccc3[nH]2)c2nc3ccccc3[nH]2)cc1`, the IC50 (CCRF-CEM [1]) was 10.9 µM, the IC50 (CCRF-CEM [2]) was 96.7 µM and the IC50 (K562 [3]) was 116 µM. It also gave an IC50 (K562 [4]) of 235 µM, an IC50 (A549) of 0.5 µM and an IC50 (MCF7) of 215 µM. The IC50 (PC-3) was 250 µM, the IC50 (HT-29) was 114 µM and the IC50 (HCT-116 [5]) was 35.7 µM. For the same molecule, the IC50 (HCT-116 [6]) was 66.5 µM and the IC50 (U-118-MG) was 250 µM.
Work on `O=[N+]([O-])c1ccc(NN=C(c2nc3ccccc3[nH]2)c2nc3ccccc3[nH]2)cc1` yielded an IC50 (CCRF-CEM [1]) of 58.4 µM, an IC50 (CCRF-CEM [2]) of 140 µM and an IC50 (K562 [3]) of 190 µM. For the same molecule, the IC50 (K562 [4]) was 101 µM, the IC50 (A549) was 0.7 µM and the IC50 (MCF7) was 94.8 µM. The IC50 (PC-3) was 218 µM, the IC50 (HT-29) was 17.7 µM and the IC50 (HCT-116 [5]) was 11.7 µM. It also gave an IC50 (HCT-116 [6]) of 4.7 µM and an IC50 (U-118-MG) of 250 µM.
With `Cc1ccc(-n2nc(-c3nc4ccccc4[nH]3)c3nc4ccccc4n3c2=O)cc1` the IC50 (CCRF-CEM [1]) was 18.5 µM, the IC50 (CCRF-CEM [2]) was 61.2 µM and the IC50 (K562 [3]) was 18.3 µM. The IC50 (K562 [4]) was 20.9 µM, the IC50 (A549) was 14.7 µM and the IC50 (MCF7) was 34.1 µM. For the same molecule, the IC50 (PC-3) was 40.8 µM, the IC50 (HT-29) was 15.2 µM and the IC50 (HCT-116 [5]) was 7.8 µM. The IC50 (HCT-116 [6]) was 7.6 µM and the IC50 (U-118-MG) was 17.9 µM.
For `O=c1n(-c2ccc(Cl)cc2)nc(-c2nc3ccccc3[nH]2)c2nc3ccccc3n12`, the IC50 (CCRF-CEM [1]) was 83.6 µM, the IC50 (CCRF-CEM [2]) was 51.2 µM and the IC50 (K562 [3]) was 134 µM. The IC50 (K562 [4]) was 167 µM, the IC50 (A549) was 1.2 µM and the IC50 (MCF7) was 140 µM. For the same molecule, the IC50 (PC-3) was 242 µM, the IC50 (HT-29) was 88.6 µM and the IC50 (HCT-116 [5]) was 73.9 µM. For the same molecule, the IC50 (HCT-116 [6]) was 2.3 µM and the IC50 (U-118-MG) was 247 µM.
With `CCOC(=O)n1c(-c2nn(-c3ccc(C)cc3)c(=O)n3c2nc2ccccc23)nc2ccccc21` the IC50 (CCRF-CEM [1]) was 25.5 µM, the IC50 (CCRF-CEM [2]) was 29.6 µM and the IC50 (K562 [3]) was 140 µM. The IC50 (K562 [4]) was 53.7 µM, the IC50 (A549) was 71 µM and the IC50 (MCF7) was 134 µM. It also gave an IC50 (PC-3) of 165 µM, an IC50 (HT-29) of 96.2 µM and an IC50 (HCT-116 [5]) of 46.3 µM. The IC50 (HCT-116 [6]) was 44.4 µM and the IC50 (U-118-MG) was 147 µM.
`CCOC(=O)n1c(-c2nn(-c3ccc(OC)cc3)c(=O)n3c2nc2ccccc23)nc2ccccc21` showed an IC50 (CCRF-CEM [1]) of 31.8 µM, an IC50 (CCRF-CEM [2]) of 111 µM and an IC50 (K562 [3]) of 14 µM. It also gave an IC50 (K562 [4]) of 7.8 µM, an IC50 (A549) of 44.4 µM and an IC50 (MCF7) of 51.6 µM. The IC50 (PC-3) was 145 µM, the IC50 (HT-29) was 38.7 µM and the IC50 (HCT-116 [5]) was 42.8 µM. The IC50 (HCT-116 [6]) was 46.3 µM and the IC50 (U-118-MG) was 54.3 µM.
`CCOC(=O)n1c(-c2nn(-c3ccc([N+](=O)[O-])cc3)c(=O)n3c2nc2ccccc23)nc2ccccc21` gave an IC50 (CCRF-CEM [1]) of 155 µM, an IC50 (CCRF-CEM [2]) of 224 µM and an IC50 (K562 [3]) of 166 µM. For the same molecule, the IC50 (K562 [4]) was 196 µM, the IC50 (A549) was 4.4 µM and the IC50 (MCF7) was 144 µM. For the same molecule, the IC50 (PC-3) was 125 µM, the IC50 (HT-29) was 21.9 µM and the IC50 (HCT-116 [5]) was 70.7 µM. For the same molecule, the IC50 (HCT-116 [6]) was 5.4 µM and the IC50 (U-118-MG) was 6.2 µM.
With `Cc1ccc(NN=C(c2nc3ccccc3[nH]2)c2nc3ccccc3[nH]2)cc1` the IC50 (CCRF-CEM [1]) was 26.5 µM, the IC50 (CCRF-CEM [2]) was 87.6 µM and the IC50 (K562 [3]) was 160 µM. For the same molecule, the IC50 (K562 [4]) was 239 µM, the IC50 (A549) was 0.6 µM and the IC50 (MCF7) was 95.8 µM. It also gave an IC50 (PC-3) of 250 µM, an IC50 (HT-29) of 95.9 µM and an IC50 (HCT-116 [5]) of 195 µM. It also gave an IC50 (HCT-116 [6]) of 10.5 µM and an IC50 (U-118-MG) of 250 µM.
With `CCOC(=O)n1c(-c2nn(-c3ccccc3)c(=O)n3c2nc2ccccc23)nc2ccccc21` the IC50 (CCRF-CEM [1]) was 58.6 µM, the IC50 (CCRF-CEM [2]) was 18.4 µM and the IC50 (K562 [3]) was 69.4 µM. The IC50 (K562 [4]) was 42.2 µM, the IC50 (A549) was 18 µM and the IC50 (MCF7) was 35.1 µM. It also gave an IC50 (PC-3) of 37.5 µM, an IC50 (HT-29) of 15.2 µM and an IC50 (HCT-116 [5]) of 11.4 µM. It also gave an IC50 (HCT-116 [6]) of 10.8 µM and an IC50 (U-118-MG) of 17.7 µM.
For `COc1ccc(-n2nc(-c3nc4ccccc4[nH]3)c3nc4ccccc4n3c2=O)cc1`, the IC50 (CCRF-CEM [1]) was 3.5 µM, the IC50 (CCRF-CEM [2]) was 35.4 µM and the IC50 (K562 [3]) was 8.7 µM. It also gave an IC50 (K562 [4]) of 7.5 µM, an IC50 (A549) of 8.7 µM and an IC50 (MCF7) of 10.7 µM. It also gave an IC50 (PC-3) of 24.6 µM, an IC50 (HT-29) of 6 µM and an IC50 (HCT-116 [5]) of 6.9 µM. For the same molecule, the IC50 (HCT-116 [6]) was 3.6 µM and the IC50 (U-118-MG) was 10 µM.
For `CCOC(=O)n1c(-c2nn(-c3ccc(Cl)cc3)c(=O)n3c2nc2ccccc23)nc2ccccc21`, the IC50 (CCRF-CEM [1]) was 31.8 µM, the IC50 (CCRF-CEM [2]) was 111 µM and the IC50 (K562 [3]) was 14.1 µM. For the same molecule, the IC50 (K562 [4]) was 7.9 µM, the IC50 (A549) was 4 µM and the IC50 (MCF7) was 21.3 µM. It also gave an IC50 (PC-3) of 150 µM, an IC50 (HT-29) of 29.7 µM and an IC50 (HCT-116 [5]) of 7.7 µM. For the same molecule, the IC50 (HCT-116 [6]) was 6.4 µM and the IC50 (U-118-MG) was 12.4 µM.
Molecule `O=c1n(-c2ccc([N+](=O)[O-])cc2)nc(-c2nc3ccccc3[nH]2)c2nc3ccccc3n12` has an IC50 (CCRF-CEM [1]) of 103 µM, an IC50 (CCRF-CEM [2]) of 190 µM and an IC50 (K562 [3]) of 210 µM. For the same molecule, the IC50 (K562 [4]) was 250 µM, the IC50 (A549) was 2.2 µM and the IC50 (MCF7) was 250 µM. For the same molecule, the IC50 (PC-3) was 250 µM, the IC50 (HT-29) was 248 µM and the IC50 (HCT-116 [5]) was 250 µM. The IC50 (HCT-116 [6]) was 250 µM and the IC50 (U-118-MG) was 250 µM.
